One assay has as its system Escherichia coli. The assay can be described thus: Bactericidal activity against Escherichia coli ATCC 10798 incubated for 24 hrs under aerobic condition by MABA. The note with it: ATCC 10798, 24 h. Format: functional. (In general: Alamar Blue is a resazurin reagent that responds to reducing activity.)
The subject of assay [1] is Mycobacterium tuberculosis. The assay can be described thus: Bactericidal activity against non-replicating Mycobacterium tuberculosis CDC1551 expressing tdTomato infected in mouse J774A.1 cells at 2 times MIC up to 72 hrs by UV-Visible spectroscopic method. It is filed as functional, organism-based. A digest of the protocol: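 J774A.1 macrophages are seeded at […] cells/well in DMEM and incubated overnight at 37 °C. They are infected with saline-washed Mtb CDC1551-tdTomato (10^6 bacteria, MOI ≈10), and extracellular bacteria are washed off with PBS. Treatment is at 2×MIC, with fluorescence emission read at 581 nm at 24, 48, 72 and 96 h. Survivors are confirmed by serial dilution and plating on 7H11.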

The subject of assay [2] is Mycobacterium tuberculosis. The assay can be described thus: Antibacterial activity against Mycobacterium tuberculosis Erdman infected in Balb/c mouse assessed as reduction in bacterial load in lungs at 100 mg/kg, po for 3 weeks starting from 10 days post infection measured on day 21 post infection. It is filed as functional, Erdman = ATCC 35801. A digest of the protocol:
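Female BALB/c mice, 7–8 weeks old, are aerosol-infected with Mtb Erdman. From day 10 they receive oral gavage in water for three weeks, in groups of 5. Lungs and spleens are harvested at day 21 post-infection and plated for CFU. Efficacy is the log10 reduction in lung burden versus untreated (vehicle) controls.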

The subject of the next assay is Enterococcus faecalis. Kind of assay: Bactericidal activity against Enterococcus faecalis ATCC 349 incubated for 24 hrs under aerobic condition by MABA. Format: functional. The following applies: ATCC 349, 24 h.
A further assay deals with Klebsiella pneumoniae. Kind of assay: Antibacterial activity against Klebsiella pneumoniae ATCC 12019 incubated for 24 hrs under aerobic condition by MABA. It is filed as functional. The note with it: ATCC 12019, 24 h, read-out: MIC100. In short, it runs like this:
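Mid-log cultures at OD 0.5 were exposed to serial dilutions under aerobic conditions at 37 °C for 24 h. Resazurin was then added from a 0.08% stock for 1 h. MIC100 was the lowest concentration where the dye stayed blue (pink means growth). Absorbance was also read at 570 and 600 nm.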

Structures are written as SMILES. In brackets after ≈: the same amount, converted by molar mass. Activity calls are given as the source filed them. The rule behind the calls is not given here. Bounds are passed on as bounds.

With `CC[C@]1(C)C[C@@H](OC(=O)CSC(C)(C)CNC(=O)[C@H](N)CC(C)C)[C@]2(C)[C@H](C)CC[C@]3(CC[C@@H](O)[C@H]32)[C@@H](C)[C@@H]1O`, the MBC with Escherichia coli and with Enterococcus faecalis was above 25 µg/mL throughout. Moreover, in assay [1], the result was Active. Also, the “log(activity)” value in assay [2] is 0.2. For the same compound, in the assay with Klebsiella pneumoniae, the MIC worked out at 12.5 µg/mL (≈ 21.4 µM).

Values taken from ChEMBL document CHEMBL4229550, “An antimycobacterial pleuromutilin analogue effective against dormant bacilli” (Bioorg Med Chem, 2018).
